Here are results for 69 compounds from PubChem BioAssay AID504331 (Broad Institute, 2011).

“And” between values parts separate entries of the source, which are not always exact repeats. Equal values may be shown once. The source made the active and inactive calls.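 Rule for the calls: active = compounds that lower cell viability with a fitted AC50 at most ten times their top valid dose; inconclusive = flat fit showing 30 to 70 percent loss, or poor fit; inactive = the rest.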

Test system in one assay: not listed separately
The experiment in a line: U2OS reporter cell viability with added iron – iron-supplemented medium, dry powder, cytotoxicity control for HIF pathway activator project, dose response (AID 504331). The conditions noted are these: U2OS HRE-luc cells viability, CellTiter-Glo luminescence; at 38 µM (top of the series). A digest of the protocol: (§1)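 Assay system – U2OS HRE-luciferase reporter cells · Input – 6,000 cells/well · Medium – phenol red-free DMEM, 10% FBS, 50 µM final ferric nitrate · Timing – cells plated 24 h before dosing, 24 h compound exposure at 37 °C · Technique – CellTiter-Glo luminescence for cell viability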
Background: Cellular ATP, detected with luciferase, serves as a proxy for viable cell number.
On to `O=C(NCCN1CCOCC1)c1cc(-c2ccccc2)on1`, for which the activity change, negative = cytotoxicity was 12.9% (inactive).

For the compound `CC(C)(C)CCNc1nc(-c2ccccn2)nnc1-c1ccccc1`, the activity change, negative = cytotoxicity is -21.1% (inactive).

Turning to `O=C(NCC1CC1)c1cc(-c2ccccc2)on1`, the activity change, negative = cytotoxicity was 20.9% (inactive).

Take `CN1CCN(c2nc(-c3ccccn3)nnc2-c2ccccc2)CC1`: the activity change, negative = cytotoxicity was -22.1% (inactive).

With `O=C(Nc1nc2ccccc2s1)c1cc(-c2ccccc2)on1`, the activity change, negative = cytotoxicity was 11.3% (inactive).

Turning to `Cc1cccc(NC(=O)c2cc(-c3ccccc3)on2)n1`, the activity change, negative = cytotoxicity is -3.67% (inactive).

As to `c1ccc(-c2nnc(-c3ccccn3)nc2NCCN2CCOCC2)cc1`, the activity change, negative = cytotoxicity was -5.86% (inactive).

For `O=C(NCCCCO)c1cc(-c2ccccc2)on1`, the activity change, negative = cytotoxicity is 1.09% (inactive).

`c1ccc(-c2nnc(-c3ccccn3)nc2NCC2CCOCC2)cc1`: the activity change, negative = cytotoxicity is 5.99% (inactive).

As to `N#CC1(c2ccccc2)CCN(Cc2ccc(O)c3ncccc23)CC1`, the activity change, negative = cytotoxicity was 10.7% (inactive).

In the case of `CC(C)(C)OC(=O)N1CCN(Cc2ccc(O)c3ncccc23)CC1`, the activity change, negative = cytotoxicity is 8.63% (inactive).

In the case of `c1ccc(-c2nnc(-c3ccccn3)nc2NCCCN2CCOCC2)cc1`, the activity change, negative = cytotoxicity is 9.59% (inactive).

For the compound `Cc1cccc(CNC(=O)c2cc(-c3ccccc3)on2)c1`, the activity change, negative = cytotoxicity was -4.42% (inactive).

Turning to `c1ccc(-c2nnc(-c3ccccn3)nc2NCC2CC2)cc1`, the activity change, negative = cytotoxicity was 4.24% (inactive).

With `c1ccc(-c2nnc(-c3ccccn3)nc2N2CCN(c3ccncc3)CC2)cc1`, the activity change, negative = cytotoxicity was 7.73% (inactive).

Consider `O=C(Nc1ncc(-c2ccccc2)o1)c1cc(-c2ccccc2)on1`, for which the activity change, negative = cytotoxicity was 1.13% (inactive).

Take `Cn1c(NC(=O)c2cc(-c3ccccc3)on2)nc2ccccc21`: the activity change, negative = cytotoxicity was 15.8% (inactive).

`O=C(Nc1cn2ccccc2n1)c1cc(-c2ccccc2)on1`: the activity change, negative = cytotoxicity is 15.5% (inactive).

Consider `O=C(Nc1nc(-c2ccccc2)cs1)c1cc(-c2ccccc2)on1`, for which the activity change, negative = cytotoxicity was 8.59% (inactive).

Turning to `Oc1ccc(CN2CCC(Cc3ccccc3)CC2)c2cccnc12`, the activity change, negative = cytotoxicity is -1.73% (inactive).

`O=C(c1cc(-c2ccccc2)on1)N1CCC(N2CCCC2)CC1`: the activity change, negative = cytotoxicity is -1.03% (inactive).

Regarding `CN(C)CCNC(=O)c1cc(-c2ccccc2)on1`, the activity change, negative = cytotoxicity is 11% (inactive).

As for `O=C(NCC1CCCCC1)c1cc(-c2ccccc2)on1`, the activity change, negative = cytotoxicity was -8.74% (inactive).

As for `Cc1ccc(CNC(=O)c2cc(-c3ccccc3)on2)cc1`, the activity change, negative = cytotoxicity is -12.1% (inactive).

Consider `O=C(Nc1cnc2ccccc2c1)c1cc(-c2ccccc2)on1`, for which the activity change, negative = cytotoxicity was -0.953% (inactive).

Take `O=C(Nc1ncc2ccccc2n1)c1cc(-c2ccccc2)on1`: the activity change, negative = cytotoxicity is -12.2% (inactive).

In the case of `Cc1ccc(NC(=O)c2cc(-c3ccccc3)on2)cn1`, the activity change, negative = cytotoxicity is -4.1% (inactive).

As for `Cc1ccccc1CNC(=O)c1cc(-c2ccccc2)on1`, the activity change, negative = cytotoxicity is 4.84% (inactive).

Turning to `O=C(c1cc(-c2ccccc2)on1)N1CCC(N2CCOCC2)CC1`, the activity change, negative = cytotoxicity was 5.61% (inactive).

Take `O=C(c1cc(-c2ccccc2)on1)N1CCC(CO)CC1`: the activity change, negative = cytotoxicity is 7.47% (inactive).

Regarding `Cc1cccc(CNc2nc(-c3ccccn3)nnc2-c2ccccc2)c1`, the activity change, negative = cytotoxicity is -8.02% (inactive).

Regarding `O=C(NCCCO)c1cc(-c2ccccc2)on1`, the activity change, negative = cytotoxicity was -4.34% (inactive).

For the compound `c1ccc(-c2nnc(Nc3nc(-c4ccccn4)nnc3-c3ccccc3)s2)cc1`, the activity change, negative = cytotoxicity was 5.32% (inactive).

Turning to `c1ccc(CNc2nc(-c3ccccn3)nnc2-c2ccccc2)cc1`, the activity change, negative = cytotoxicity is 0.83% (inactive).

As to `O=C(Nc1ccc2ccccc2n1)c1cc(-c2ccccc2)on1`, the activity change, negative = cytotoxicity was 13% (inactive).

For `C=CCNc1nc(-c2ccccn2)nnc1-c1ccccc1`, the activity change, negative = cytotoxicity is 6.06% (inactive).

With `OCCCNc1nc(-c2ccccn2)nnc1-c1ccccc1`, the activity change, negative = cytotoxicity was 12.8% (inactive).

Regarding `c1ccc(-c2nnc(-c3ccccn3)nc2NCCc2ccccn2)cc1`, the activity change, negative = cytotoxicity was -1.62% (inactive).

As for `c1ccc(-c2nnc(-c3ccccn3)nc2N2CCC(C3CCCCC3)C2)cc1` (centres undefined), the activity change, negative = cytotoxicity is 0.423% (inactive).

For `CC(C)(C)CCNC(=O)c1cc(-c2ccccc2)on1`, the activity change, negative = cytotoxicity is -4% (inactive).

On to `Cn1c(-c2ccccc2)cnc1NC(=O)c1cc(-c2ccccc2)on1`, for which the activity change, negative = cytotoxicity is -7.51% (inactive).

Take `O=C(NCCN1CCCCC1)c1cc(-c2ccccc2)on1`: the activity change, negative = cytotoxicity was 14% (inactive).

`CN(C)c1nc(-c2ccccn2)nnc1-c1ccccc1`: the activity change, negative = cytotoxicity is 13.9% (inactive).

`O=C(NC1Cc2ccccc2C1)c1cc(-c2ccccc2)on1`: the activity change, negative = cytotoxicity was -12.2% (inactive).

For the compound `O=C(c1cc(-c2ccccc2)on1)N1CCc2cccnc21`, the activity change, negative = cytotoxicity is -7.82% (inactive).

`CCCCNC(=O)c1cc(-c2ccccc2)on1`: the activity change, negative = cytotoxicity is 5.24% (inactive).

In the case of `c1ccc(-c2nnc(-c3ccccn3)nc2N2CCC(N3CCOCC3)CC2)cc1`, the activity change, negative = cytotoxicity is 5.36% (inactive).

On to `O=C(NCc1ccccc1)c1cc(-c2ccccc2)on1`, for which the activity change, negative = cytotoxicity is 6.28% (inactive).

For the compound `CN1CCN(C(=O)c2cc(-c3ccccc3)on2)CC1`, the activity change, negative = cytotoxicity was 2.12% (inactive).

For the compound `Cc1ccccc1CNc1nc(-c2ccccn2)nnc1-c1ccccc1`, the activity change, negative = cytotoxicity is -20% (inactive).

Consider `c1ccc(-c2cccc(CNc3nc(-c4ccccn4)nnc3-c3ccccc3)c2)cc1`, for which the activity change, negative = cytotoxicity was -2.48% (inactive).

`O=C(Nc1nnc(-c2ccccc2)s1)c1cc(-c2ccccc2)on1`: the activity change, negative = cytotoxicity is 13.2% (inactive).

`c1ccc(-c2nnc(-c3ccccn3)nc2NCc2cccnc2)cc1`: the activity change, negative = cytotoxicity is 17% (inactive).

As to `O=C(NCCCn1ccnc1)c1cc(-c2ccccc2)on1`, the activity change, negative = cytotoxicity is -7.58% (inactive).

Consider `O=C(NCCCN1CCOCC1)c1cc(-c2ccccc2)on1`, for which the activity change, negative = cytotoxicity was 11% (inactive).

A further assay has as its system U2OS HRE-luc cells viability, CellTiter-Glo luminescence. The assay is described as above.
Conditions: not given
A digest of the protocol:
as §1
With `Oc1ccc(CN2CCC3CCCCC3C2)c2cccnc12` (centres undefined), the AC50 (in general, the concentration giving half of the maximal activity seen) is 22.5 µM.

Take `c1ccc(-c2nnc(-c3ccccn3)nc2N2CCC(c3ccccc3)C2)cc1` (centres undefined): the AC50 is 13.6 µM.

Turning to `Oc1ccc(CNC2Cc3ccccc3C2)c2cccnc12`, the AC50 is 22.5 µM.

Take `CC1CN(Cc2ccc(O)c3ncccc23)CC(C)O1` (centres undefined): the concentration at half-maximal activity (AC50) is 15.6 µM.

As to `O=C(c1cc(-c2ccccc2)on1)N1CCN(c2ccncc2)CC1`, the AC50 is > 38 µM (inactive).

In the case of `c1ccc(-c2nnc(-c3ccccn3)nc2NCc2ccccn2)cc1`, the AC50 is > 38 µM (inactive).

Consider `Oc1ccc(CNC2CCc3ccccc32)c2cccnc12` (centres undefined), for which the AC50 is 35.7 µM.

As to `COc1ccccc1N1CCN(Cc2ccc(O)c3ncccc23)CC1`, the AC50 was 33.2 µM.

As for `Oc1ccc(CN2CCc3ccccc3C2)c2cccnc12`, the AC50 was 23.3 µM and 24.6 µM.

For `OCC1CCN(Cc2ccc(O)c3ncccc23)CC1`, the AC50 is 2.54 µM.

With `Cn1c(-c2ccccc2)cnc1Nc1nc(-c2ccccn2)nnc1-c1ccccc1`, the AC50 is > 38 µM (inactive).

In the case of `O=C(NC1CCc2ccccc2C1)c1cc(-c2ccccc2)on1` (centres undefined), the AC50 was > 38 µM (inactive).

On to `C[C@@H](Nc1nc(-c2ccccn2)nnc1-c1ccccc1)C1CCCCC1`, for which the AC50 is 32 µM.

In the case of `c1ccc(-c2csc(Nc3nc(-c4ccccn4)nnc3-c3ccccc3)n2)cc1`, the AC50 was > 38 µM (inactive).
